# PREPL inh – inhibitors of human prolyl oligopeptidase-like enzyme PREPL. Q4J6C6. recombinant PREPL, fluorescence polarization activity-based probe. inhibition, % at 5.96 µM. 320,000 compounds, 0.68% hits. AID 2751; in the data active = inhibition above about 43%;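 also: 0% = enzyme with DMSO and 100% = wells lacking enzyme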
# NTR1 ag – NTR1 (human) agonism; P30989; NTR1-U2OS beta-arrestin-GFP spot imaging, agonist mode; activation, % at 20 µM; 330,000 compounds, 0.17% hits; AID 493036;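 active = activation at or above 40% of the spot to cytoplasm intensity ratio, with at least 20 cells analyzed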;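 also: 0% = DMSO without peptide and 100% = 100 nM NTR1 peptide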
# MC4R antag cAMP – human MC4R antagonism in cAMP assay. P32245. MC4R-expressing cells, MTII-stimulated cAMP, LANCE TR-FRET. inhibition, % at 6.5 µM. 360,000 compounds, 0.48% hits. AID 540295;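 active = inhibition above its plate's cutoff, the mean of tested wells on that plate plus 3 SD, cut at about 29% in these data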;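 also: 0% = Melanotan II alone and 100% = Melanotan II plus saturating MCL0020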
#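 Assay system: human MC4R-expressing U2OS cells; reagent: Melanotan II stimulation of cells; dosing: 6.5 µM single dose; timing: compound 30 min, challenge 1 h, detection 1 h; signal: TR-FRET cAMP assay; replicates: one well per compound, no replicates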
# MC4R barr agon – human MC4R agonism via beta-arrestin | 360,000 compounds, 0.98% hits | activation, % at 8.9 µM | P32245 | U2OS MC4R beta-arrestin complementation, luminescence; percent of melanotan II response, DMSO zero;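 active = activation above a per-plate cutoff, the mean activation of sample wells on that plate plus 3 SD, cut at about 8% in these data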
# Hep lipid drop – hepatic lipid droplet formation modulation; AML12 mouse hepatocytes, oleate lipid droplets, BODIPY imaging; inhibition, % at 6.5 µM; 240,000 compounds, 0.4% hits; AID 1656;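 active = lipid droplet intensity inhibited by at least 50%, with more than 500 cells counted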
#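 Assay system: AML12 hepatocytes (mouse) / Also added: 100 µM oleic acid challenge / Times: overnight treatment with compound plus oleate / Detection: high-content imaging of BODIPY-stained droplets and DAPI nuclei / Evaluation: % inhibition of lipid droplet signal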
# m5-HT2A agonist – mouse HTR2A agonism via beta-arrestin recruitment; P35363; 360,000 compounds, 0.66% hits; CHO-K1 mHTR2A beta-arrestin complementation, luminescence; percent of 30 µM serotonin response; activation, % at 7.6 µM;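 active = activation above a run cutoff, the mean activation of all tested compounds plus 3 SD, cut at about 14% in these data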;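 also: 0% = plate median of compound wells and 100% = 30 µM serotonin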
# Target sequence (P35363 whole entry, looked up): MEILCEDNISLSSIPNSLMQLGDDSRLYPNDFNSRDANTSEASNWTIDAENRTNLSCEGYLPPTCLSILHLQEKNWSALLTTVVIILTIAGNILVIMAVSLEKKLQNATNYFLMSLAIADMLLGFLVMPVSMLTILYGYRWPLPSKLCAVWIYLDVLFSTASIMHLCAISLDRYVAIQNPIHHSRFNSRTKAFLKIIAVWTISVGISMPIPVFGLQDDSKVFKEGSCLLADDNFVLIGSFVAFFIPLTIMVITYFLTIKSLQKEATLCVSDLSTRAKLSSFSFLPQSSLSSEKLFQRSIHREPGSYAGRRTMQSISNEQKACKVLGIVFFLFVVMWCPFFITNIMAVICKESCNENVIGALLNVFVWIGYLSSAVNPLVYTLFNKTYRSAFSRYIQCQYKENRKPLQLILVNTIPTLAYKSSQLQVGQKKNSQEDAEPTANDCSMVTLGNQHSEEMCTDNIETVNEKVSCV
# MOR ag counter – OPRM1 agonism in mouse HTR2A counterscreen. activation, % at 9.3 µM. U2OS OPRM1 beta-arrestin PathHunter, luminescence; DMSO 0%, DAMGO 9.3 µM 100%. AID 624380. shares compounds with m5-HT2A agonist. 2,300 compounds, 5.3% hits;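 active = mean activation above the mean of DMSO-only wells plus 3 SD, cut at about 0.5% in these data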
# HTR2A ag conf – confirmation of mouse HTR2A serotonin receptor agonists | activation, % at 7.6 µM | AID 624381 | 2,300 compounds, 19% hits | shares compounds with m5-HT2A agonist | CHO-K1 PathHunter beta-arrestin recruitment, luminescence; DMSO 0%, 30 µM serotonin 100%;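 active = mean activation across triplicates above the hit threshold derived in the original primary screen, cut at about 15% in these data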
# An asterisk follows results filed as active; nt = not tested or not shown. Hits are enriched below; roughly 2.7% of the tested compounds scored in any of these assays.
SMILES,PREPL inh,NTR1 ag,MC4R antag cAMP,MC4R barr agon,Hep lipid drop,m5-HT2A agonist,MOR ag counter,HTR2A ag conf
COc1cc2cc(CCOC(=O)c3ccc(C(F)(F)F)cc3)oc(=O)c2cc1OC,-10,2,3,5,nt,0,nt,nt
CCC1CCCCN1Cc1nc2c(c(=O)n(C)c(=O)n2C)n1CCC(C)C (stereo unspecified),13,6,13,0,-8,20*,0,3
O=C(c1ccc(Cl)cc1)N(c1ccccn1)C1CCCCC1,6,-1,1,-2,0,-2,nt,nt
Cc1cccc(C(=O)OCC(=O)NCc2cccs2)c1,2,0,5,-2,14,7,nt,nt
Cc1ccc(NC(=O)CN2CCN(c3ccccn3)CC2)cc1S(=O)(=O)N(C)C,12,0,-1,1,1,51*,-1,118*
CCOC(=O)[C@]12CCC=C1N(Cc1ccc3c(c1)OCO3)C(=O)[C@H](CC(=O)NCC1CCCCC1)C2,nt,nt,nt,nt,nt,2,nt,nt
CCCCCc1cc(=O)oc2c(C(CCN3CCN(c4ccccc4)CC3)c3ccc4c(c3)OCO4)c(OC)cc(OC)c12 (stereo unspecified),14,-2,0,-1,1,22*,-1,49*
COc1ccc(CN2CCN(C(=O)c3cccs3)CC2)cc1,4,1,-3,0,nt,29*,0,50*
Cc1ccc(-c2ccc(CN3C(C)C(=O)N(Cc4cn(Cc5ccco5)nn4)CCS3(=O)=O)cc2)cc1 (stereo unspecified),nt,nt,4,-2,nt,18*,-1,-4
O=C(Cc1ccc(NC(=O)C2CCCN(C(=O)C3CC3)C2)cc1)Nc1cccc(C(=O)N2CCCC2)c1 (stereo unspecified),nt,nt,-8,-1,nt,15*,-1,-4
CN(C)c1ccc(N=Cc2ccco2)cc1,31,1,-1,-2,nt,-2,nt,nt
CCCC[C@@H]1CNC(=S)N1CCc1cccc(F)c1,3,1,3,-1,-21,15*,0,-3
C=CCN1CCc2c(cc(O)c(O)c2Cl)C(c2ccccc2)C1 (stereo unspecified),6,0,-14,0,-2,60*,0,148*
CN(C)S(=O)(=O)c1ccc(NC(=O)CN2CCN(c3ccccn3)CC2)cc1,-3,-1,5,-1,18,11,nt,nt
Cc1ccc(S(=O)(=O)NC(=O)Nc2cccc(S(=O)(=O)N(C)C)c2)cc1,-3,-2,-9,-3,nt,17*,-1,0
COCCNC(=S)N(CCc1c(C)[nH]c2ccc(F)cc12)Cc1ccco1,-5,8,-1,0,-6,28*,0,-3
COc1ccc(N(C)C(=O)CN(C)S(=O)(=O)c2ccc3c(c2)c(=O)n(C)c(=O)n3C)c(OC)c1,-15,0,5,-2,-6,3,nt,nt
O=[N+]([O-])c1cccc2cnccc12,nt,nt,-3,1,nt,15*,0,1
CC(C)(C)OC(=O)NNC(=O)c1cccs1,10,0,-5,-1,24,-1,nt,nt
O=C(CSc1nnc(CNC(=O)c2ccc(F)cc2)o1)Nc1nccs1,0,0,4,1,2,14*,-1,-3
COc1ccc2nc(SCC(=O)Nc3ccccc3)[nH]c2c1,-6,0,-7,-2,28,19*,0,-1
CC(C)c1ccc(CN(C(=O)c2cccs2)C2CCS(=O)(=O)C2)cc1 (stereo unspecified),-2,0,3,0,-6,15*,-1,-4

# Source: PubChem (several laboratories)
